Experimental data: ChEMBL document CHEMBL1275496, “In vivo pharmacodynamic target investigation for micafungin against Candida albicans and C. glabrata in a neutropenic murine candidiasis model” (Antimicrob Agents Chemother, 2008)
Converted amounts (≈) assume the structure as drawn. *1 amine or outer side, *2 acyl side, *3 side chain or, on linkers, in order; H or OH if unused. Where a SMILES comes first, the peptide text is derived from it. Bridges are numbered along the chain shown (N, C = ends). [ ]: non-standard residue; d: D form. The star is where a group is joined. hTyr(3S-OH,4S-OH,3'-OSO3H) = N[C@H](C(=O)O)[C@H](O)[C@@H](O)c1ccc(O)c(OS(=O)(=O)O)c1; Orn(4R-OH,5R-OH) = O=C([C@H](C[C@@H](O)[C@@H](O)N[*:3])N[*:1])[*:2]; Pro(3S-OH,4S-Me) = C[C@H]1CN[C@H](C(=O)O)[C@H]1O; X1 = CCCCCOc1ccc(-c2cc(-c3ccc(C(=O)*)cc3)no2)cc1; Gln(3R-OH) = NC(=O)C[C@@H](O)[C@H](N)C(=O)O; Hyp = O=C(O)[C@@H]1C[C@@H](O)CN1

How the values were obtained:
[1] = Ratio of fAUC in ICR/Swiss neutropenic mouse at static dose of 0.90 mg/kg, ip after 24 hrs to MIC for Candida glabrata isolate 5376; type: functional; conditions: dose 0.9 mg/kg; route intraperitoneal
[2] = Ratio of fAUC in ICR/Swiss neutropenic mouse at static dose of 2.84 mg/kg, ip after 24 hrs to MIC for Candida albicans isolate 98-210; type: functional; conditions: route intraperitoneal
[3] = Ratio of fAUC in ICR/Swiss neutropenic mouse at 1-Log kill dose of 2.36 mg/kg, ip after 24 hrs to MIC for Candida albicans isolate 580; type: functional; conditions: route intraperitoneal
Nakaseomyces glabratus [4] = assay: Antifungal activity against Candida glabrata isolate 35315 infected in ICR/Swiss neutropenic mouse assessed as dose required for 1-log kill after 24 hrs; type: functional
Summary of the method: (§1)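 Neutropenic mice (cyclophosphamide sc 150 mg/kg day −4, 100 mg/kg day −1 and +2) infected iv by tail vein 2 h before therapy. Micafungin given ip every 24 h for 4 days at six fourfold-spaced dose levels, 0.078–80 mg/kg/24 h, 3 mice per group. Kidney CFU read at 96 h. Hill-model fit; dose giving 1 log10 below start-of-therapy burden.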

Nakaseomyces glabratus [5] = assay: Antifungal activity against Candida glabrata isolate 5592 infected in ICR/Swiss neutropenic mouse assessed as dose required for 1-log kill after 24 hrs; type: functional; summary of the method: as §1
[6] = Ratio of fAUC in ICR/Swiss neutropenic mouse at static dose of 3.76 mg/kg, ip after 24 hrs to MIC for Candida glabrata isolate 570; type: functional; conditions: route intraperitoneal
[7] = Ratio of AUC in ICR/Swiss neutropenic mouse at static dose of 1.34 mg/kg, ip after 24 hrs to MIC for Candida glabrata isolate 513; type: functional; conditions: route intraperitoneal
[8] = Ratio of AUC in ICR/Swiss neutropenic mouse at 1-Log kill dose of 10.4 mg/kg, ip after 24 hrs to MIC for Candida albicans isolate 98-210; type: functional; conditions: route intraperitoneal
[9] = Ratio of fAUC in ICR/Swiss neutropenic mouse at 1-Log kill dose of 6.70 mg/kg, ip after 24 hrs to MIC for Candida glabrata isolate 570; type: functional; conditions: dose 6.7 mg/kg; route intraperitoneal
[10] = Ratio of fAUC in ICR/Swiss neutropenic mouse at 1-Log kill dose of 7.89 mg/kg, ip after 24 hrs to MIC for Candida glabrata isolate 33616; type: functional; conditions: route intraperitoneal
[11] = Ratio of AUC in ICR/Swiss neutropenic mouse at 1-Log kill dose of 7.89 mg/kg, ip after 24 hrs to MIC for Candida glabrata isolate 33616; type: functional; conditions: route intraperitoneal
[12] = AUC (0 to infinity) in Candida infected ICR/Swiss neutropenic mouse at 5 mg/kg, ip; type: ADME, organism-based; set-up: dose 5 mg/kg, route intraperitoneal, time infinity; conditions: plasma
Summary of the method: (§2)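 Single intraperitoneal micafungin doses (80, 20, 5 mg/kg in 0.2 ml, 0.15 M NaCl) given to infected neutropenic mice. Serum was taken from 3 mice per time point at 1, 2, 4, 6, 8, 12, 24 and 48 h. Drug was measured by microbiologic assay with C. albicans K1 (LLOQ 0.12 μg/ml). Noncompartmental analysis; half-life by nonlinear least squares; AUC by trapezoidal rule.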

[13] = Ratio of AUC in ICR/Swiss neutropenic mouse at static dose of 2.4 mg/kg, ip after 24 hrs to MIC for Candida glabrata isolate 35315; type: functional; conditions: route intraperitoneal
[14] = Ratio of AUC in ICR/Swiss neutropenic mouse at 1-Log kill dose of 20.6 mg/kg, ip after 24 hrs to MIC for Candida glabrata isolate 37661; type: functional; conditions: route intraperitoneal
[15] = Ratio of AUC in ICR/Swiss neutropenic mouse at 1-Log kill dose of 4.60 mg/kg, ip after 24 hrs to MIC for Candida albicans isolate 98-17; type: functional; conditions: dose 4.6 mg/kg; route intraperitoneal
Nakaseomyces glabratus [16] = assay: Antifungal activity against Candida glabrata isolate 32930 by CLSI method; type: functional
Summary of the method: (§3)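 Broth microdilution MIC per CLSI M27-A2. Two endpoints were read against the drug-free control well: partial inhibition (M1, CLSI recommended) and complete inhibition (M2). Tests were run in duplicate on four separate occasions, and the value is the mean.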

[17] = Ratio of AUC in ICR/Swiss neutropenic mouse at 1-Log kill dose of 2.0 mg/kg, ip after 24 hrs to MIC for Candida glabrata isolate 5376; type: functional; conditions: route intraperitoneal
Candida albicans [18] = assay: Antifungal activity against Candida albicans isolate 580 infected in ICR/Swiss neutropenic mouse assessed as dose required for 1-log kill after 24 hrs; type: functional; summary of the method: as §1
[19] = Ratio of fAUC in ICR/Swiss neutropenic mouse at static dose of 2.18 mg/kg, ip after 24 hrs to MIC for Candida glabrata isolate 34341; type: functional; conditions: route intraperitoneal
[20] = Ratio of fAUC in ICR/Swiss neutropenic mouse at static dose of 2.4 mg/kg, ip after 24 hrs to MIC for Candida glabrata isolate 35315; type: functional; conditions: route intraperitoneal
[21] = Ratio of fAUC in ICR/Swiss neutropenic mouse at 1-Log kill dose of 20.6 mg/kg, ip after 24 hrs to MIC for Candida glabrata isolate 37661; type: functional; conditions: route intraperitoneal
[22] = Ratio of AUC in ICR/Swiss neutropenic mouse at static dose of 2.84 mg/kg, ip after 24 hrs to MIC for Candida albicans isolate K1; type: functional; conditions: route intraperitoneal
[23] = Ratio of AUC in ICR/Swiss neutropenic mouse at static dose of 2.84 mg/kg, ip after 24 hrs to MIC for Candida albicans isolate 98-210; type: functional; conditions: route intraperitoneal
Nakaseomyces glabratus [24] = assay: Antifungal activity against Candida glabrata isolate 34341 infected in ICR/Swiss neutropenic mouse assessed as dose required for 1-log kill after 24 hrs; type: functional; summary of the method: as §1
Nakaseomyces glabratus [25] = assay: Antifungal activity against Candida glabrata isolate 570 infected in ICR/Swiss neutropenic mouse assessed as dose required for 1-log kill after 24 hrs; type: functional; summary of the method: as §1
Nakaseomyces glabratus [26] = assay: Antifungal activity against Candida glabrata; type: functional; summary of the method: as §3
Nakaseomyces glabratus [27] = assay: Antifungal activity against Candida glabrata isolate 5376 by CLSI method; type: functional; summary of the method: as §3
Nakaseomyces glabratus [28] = assay: Antifungal activity against Candida glabrata isolate 570 by CLSI method; type: functional; summary of the method: as §3
[29] = AUC (0 to infinity) in Candida infected ICR/Swiss neutropenic mouse at 80 mg/kg, ip; type: ADME, organism-based; set-up: time infinity, dose 80 mg/kg, route intraperitoneal; conditions: plasma; summary of the method: as §2
Nakaseomyces glabratus [30] = assay: Fungistatic activity against Candida glabrata isolate 37661 infected in ICR/Swiss neutropenic mouse after 24 hrs; type: functional
Summary of the method: (§4)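 Neutropenic female ICR/Swiss mice received cyclophosphamide sc at 150 mg/kg on day −4, 100 mg/kg on day −1 and 100 mg/kg on day +2. Mice were infected iv via the tail vein, and ip micafungin in 0.15 M NaCl started 2 h later. Six dose levels from 0.078 to 80 mg/kg/24 h were given q24h for 4 days, 3 mice per dose. Kidney CFU were counted at 96 h. The static dose was derived from a sigmoid Emax (Hill) fit.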

Candida albicans [31] = assay: Antifungal activity against Candida albicans isolate 98-17 infected in ICR/Swiss neutropenic mouse assessed as dose required for 1-log kill after 24 hrs; type: functional; summary of the method: as §1
Nakaseomyces glabratus [32] = assay: Fungistatic activity against Candida glabrata isolate 33609 infected in ICR/Swiss neutropenic mouse after 24 hrs; type: functional; summary of the method: as §4

`CCCCCOc1ccc(-c2cc(-c3ccc(C(=O)N[C@H]4C[C@@H](O)[C@@H](O)NC(=O)[C@@H]5[C@@H](O)[C@@H](C)CN5C(=O)[C@H]([C@H](O)CC(N)=O)NC(=O)[C@H]([C@H](O)[C@@H](O)c5ccc(O)c(OS(=O)(=O)O)c5)NC(=O)[C@@H]5C[C@@H](O)CN5C(=O)[C@H]([C@@H](C)O)NC4=O)cc3)no2)cc1` [MICAFUNGIN] (X1-[Orn(4R-OH,5R-OH)]T[Hyp][hTyr(3S-OH,4S-OH,3'-OSO3H)][Gln(3R-OH)][Pro(3S-OH,4S-Me)]; lactam 1-C) gave a fAUC/MIC [1] of 8.9, a fAUC/MIC [2] of 13 and a fAUC/MIC [3] of 4.21. The Activity (Nakaseomyces glabratus [4]) was 3.77 mg/kg, the Activity (Nakaseomyces glabratus [5]) was 5.46 mg/kg and the fAUC/MIC [6] was 17.3. The RatioAUC/MIC [7] was 2467, the RatioAUC/MIC [8] was 18400 and the fAUC/MIC [9] was 30.2. For the same compound, the fAUC/MIC [10] was 2.2, the RatioAUC/MIC [11] was 848 and the AUC(0-inf) [12] was 138 µg·h/mL. The RatioAUC/MIC [13] was 1103, the RatioAUC/MIC [14] was 2080 and the RatioAUC/MIC [15] was 4233. The MIC (Nakaseomyces glabratus [16]) was 0.016 µg/mL (≈ 0.0126 µM), the MIC50 (Nakaseomyces glabratus [16]) was 0.008 µg/mL (≈ 0.0063 µM) and the RatioAUC/MIC [17] was 7886. It also gave an Activity (Candida albicans [18]) of 2.36 mg/kg, a fAUC/MIC [19] of 2.51 and a fAUC/MIC [20] of 2.8. It also gave a fAUC/MIC [21] of 5.2, a RatioAUC/MIC [22] of 5200 and a RatioAUC/MIC [23] of 5200. It also gave an Activity (Nakaseomyces glabratus [24]) of 4.26 mg/kg, an Activity (Nakaseomyces glabratus [25]) of 6.7 mg/kg and an MIC50 (Nakaseomyces glabratus [26]) of 0.015 µg/mL (≈ 0.0118 µM). For the same compound, the MIC90 (Nakaseomyces glabratus [26]) was 0.015 µg/mL (≈ 0.0118 µM), the MIC (Nakaseomyces glabratus [27]) was 0.016 µg/mL (≈ 0.0126 µM) and the MIC50 (Nakaseomyces glabratus [27]) was 0.008 µg/mL (≈ 0.0063 µM). It also gave an MIC (Nakaseomyces glabratus [28]) of 0.03 µg/mL (≈ 0.0236 µM), an MIC50 (Nakaseomyces glabratus [28]) of 0.016 µg/mL (≈ 0.0126 µM) and an AUC(0-inf) [29] of 1400 µg·h/mL. It also gave an Activity (Nakaseomyces glabratus [30]) of 9.25 mg/kg, an Activity (Candida albicans [31]) of 4.6 mg/kg and an Activity (Nakaseomyces glabratus [32]) of 0.41 mg/kg.
